pIC50: −log10 of the molar value.

Consider eight molecules from ChEMBL document CHEMBL3259818, “Tomensides A-D, new antiproliferative phenylpropanoid sucrose esters from Prunus tomentosa leaves” (Bioorg Med Chem Lett, 2014).

What all share (format): functional, cell-based
For experiment [1], the system named is MCF7. Kind of experiment: Cytotoxicity against human MCF7 cells after 2 days by MTT assay. The following applies: MCF7, 48 h. Summed up:
(§1)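 Cells grown in RPMI-1640 and seeded in 96-well plates for 4 h before sample addition. Test samples were tested at four concentrations, with 37 °C incubation for 2 days. MTT solution (5 mg/mL) was then added for a further 4 h. Formazan was dissolved in 10% SDS in 0.01 M HCl and absorbance read at 550 nm. IC50 determined; 5-fluorouracil served as positive control.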
Background: Formazan colour is commonly taken as a measure of viable cells.

Experiment [2] relates to A549. Kind of experiment: Cytotoxicity against human A549 cells after 2 days by MTT assay. The following applies: A549, 48 h. The gist of the method:
as §1

In experiment [3] the test system is HeLa. The experiment can be described thus: Cytotoxicity against human HeLa cells after 2 days by MTT assay. The following applies: 48 h. Summed up: as §1
Experiment [4] concerns HT-29. The experiment can be described thus: Cytotoxicity against human HT-29 cells after 2 days by MTT assay. The settings on record: HT-29, 48 h. Summed up:
as §1

A word on the pIC50: it is −log10 of the IC50, conventionally taken in molar units. A low value points to a high IC50. Turning to `CC(=O)OC[C@H]1O[C@H](O[C@]2(COC(C)=O)O[C@H](CO)[C@@H](OC(C)=O)[C@@H]2OC(=O)/C=C/c2ccc(O)cc2)[C@H](O)[C@@H](O)[C@@H]1O`, the pIC50 is 6.21 in experiment [1], 6.54 in experiment [2], 6.96 in experiment [3] and 6.74 in experiment [4].
On the same counts, the results for `CC(=O)OC[C@H]1O[C@H](O[C@]2(COC(C)=O)O[C@H](CO)[C@@H](O)[C@@H]2OC(=O)/C=C/c2ccc(O)cc2)[C@H](O)[C@@H](OC(C)=O)[C@@H]1O` are 5.84, 5.59, 5.88 and 5.68.
Turning to `O=c1[nH]cc(F)c(=O)[nH]1` [FLUOROURACIL], the pIC50 in experiment [4] is 4.76.
Regarding `COc1cc(/C=C/C(=O)O[C@H]2[C@H](O)[C@@H](CO)O[C@@]2(COC(C)=O)O[C@H]2O[C@H](COC(C)=O)[C@@H](O)[C@H](O)[C@H]2OC(C)=O)ccc1O`, the pIC50 in experiment [1] was 6.11; in experiment [2], 6.35; in experiment [3], 5.96; in experiment [4] it was 6.34.
On the same counts, the results for `CC(=O)OC[C@H]1O[C@H](O[C@]2(CO)O[C@H](CO)[C@@H](O)[C@@H]2OC(=O)/C=C/c2ccc(O)cc2)[C@H](OC(C)=O)[C@@H](OC(C)=O)[C@@H]1O` are 6.01, 5.95, 5.36 and 5.61.
On to `CC(=O)OC[C@H]1O[C@H](O[C@]2(COC(C)=O)O[C@H](CO)[C@@H](O)[C@@H]2OC(=O)/C=C/c2ccc(O)cc2)[C@H](O)[C@@H](O)[C@@H]1OC(C)=O`, for which the pIC50 was 5.91 in experiment [1], 6.31 in experiment [2], 6.01 in experiment [3] and 5.83 in experiment [4].
The like results for `CC(=O)OC[C@H]1O[C@H](O[C@]2(CO)O[C@H](CO)[C@@H](O)[C@@H]2OC(=O)/C=C/c2ccc(O)cc2)[C@H](O)[C@@H](OC(C)=O)[C@@H]1OC(C)=O` were, in that order, 5.53, 5.83, 5.42 and 5.56.
`CC(=O)OC[C@H]1O[C@H](O[C@]2(COC(C)=O)O[C@H](CO)[C@@H](O)[C@@H]2OC(=O)/C=C/c2ccc(O)cc2)[C@H](OC(C)=O)[C@@H](O)[C@@H]1O`: the pIC50 was 5.46 in experiment [1], 5.49 in experiment [2], 5.60 in experiment [3] and 5.40 in experiment [4].
